Assay results: paper PMC4822498 (Journal of pharmaceutical sciences, 2015)
Converted amounts (≈) assume the structure as drawn. One block for each compound: values may come before it.

Key:
[1] = Determination of aqueous solubility; assay type: physicochemical; settings: DDI water, 37°C
How it was run: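 Saturated solution of test compound in 18 MΩ DDI water, shaken at 250 rpm at 37°C. Aliquots at time zero, 24 h and 48 h were filtered through 0.2 µm nylon and stored at −80°C before analysis.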

[2] = Chemical stability of the analogues in aqueous solution at pH 4.0 and 5.0; assay type: physicochemical
How it was run: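 Test compound prepared as 50 µM stock solutions in 10 mM acetate buffer (pH 4.0 and 5.0) and held at 40°C/75% RH. Aliquots were taken at 0, 1, 2 and 4 weeks; time-zero samples (n=3) were stored at −80°C. Drug content was measured by HPLC with norethindrone internal standard (LOQ 18.0 pmol). k = −2.303 × slope of a linear regression of log concentration vs time (first order).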

[3] = In vitro release study from IVR segments with release modelling; assay type: physicochemical
[4] = system: HIV-1IIIB; assay: Cytopathic effects; assay type: cell-based
[5] = system: HIV-1ZA/97/009; assay: Anti-HIV assay in fresh human PBMCs; assay type: cell-based
[6] = system: HIV-1RF; assay: Inhibition of cell to cell virus transmission assay; assay type: cell-based

Compound: NC(=O)CCNC(=O)c1ccccc1SC(=O)c1ccccc1 [SAMT-08]
water solubility [1]: 2377.6 ± 27.8 µM (≈ 781 µg/mL) | concentration remaining in aqueous solution ([2]; pH 4.0, 40°C/75% RH, 0 weeks): 46.5 ± 0.1 µM | concentration remaining in aqueous solution ([2]; pH 4.0, 40°C/75% RH, 1 week): 40.9 ± 0.1 µM | concentration remaining in aqueous solution ([2]; pH 4.0, 40°C/75% RH, 2 weeks): 35.1 ± 0.5 µM | concentration remaining in aqueous solution ([2]; pH 4.0, 40°C/75% RH, 4 weeks, ND = Not Detected): 26.8 ± 0.2 µM | Degradation rate constant (k) ([2]; pH 4.0, first order): 2.3 10^−7 sec^−1 | concentration remaining in aqueous solution ([2]; pH 5.0, 40°C/75% RH, 0 weeks): 68.6 ± 0.2 µM | concentration remaining in aqueous solution ([2]; pH 5.0, 40°C/75% RH, 1 week): 57.3 ± 0.6 µM | concentration remaining in aqueous solution ([2]; pH 5.0, 40°C/75% RH, 2 weeks): 49.0 ± 1.8 µM | concentration remaining in aqueous solution ([2]; pH 5.0, 40°C/75% RH, 4 weeks, ND = Not Detected): 36 ± 1.43 µM | Degradation rate constant (k) ([2]; pH 5.0, first order): 2.3 10^−7 sec^−1

diffusivity ([3]; IQP-0528 single agent IVR): 3.9 ± 0.4 × 10^−10 cm^2/s | release of IQP-0528 relative to SAMT-10 by mass ([3]; combination IVR): ~3.5 times | diffusivity ([3]; combination IVR, in presence of 8% SAMT-10): 2.8 ± 0.8 × 10^−10 cm^2/s | decrease of diffusivity in the presence of 8% SAMT-10 ([3]; combination vs single agent IVR): 27% | cumulative release ([3]; from combination IVR, 30 days, scaled to full IVR): 86 ± 13 mg/IVR | EC50 ([4]; Human immunodeficiency virus 1, CEM-SS): 2 nM | EC50 ([5]; Human immunodeficiency virus 1, PBMC, in Homo sapiens): 6 nM | EC50 ([6]; Human immunodeficiency virus 1): 6 nM
Compound: Cc1cc(C)cc(C(=O)c2c(C(C)C)c(=O)[nH]c(=O)n2CC2CC2)c1 [IQP-0528, 1-cyclopropylmethyl-6-(3,5-dimethyl-benzoyl)-5-isopropyl-1H-pyrimidine-2,4-dione]
EC95 ([4]; CEM-SS/HIV-1IIIB): 8 nM | EC95 ([5]; PBMCs/HIV-1ZA/97/009): 19 nM | EC95 ([6]; HIV-1RF Cell to Cell Transmission): 85 nM
